The source of these data is ChEMBL document CHEMBL1156074, “Diazo transfer-click reaction route to new, lipophilic teicoplanin and ristocetin aglycon derivatives with high antibacterial and anti-influenza virus activity: an aggregation and receptor binding study” (J Med Chem, 2009).

≈ marks a conversion by molar mass, not a printed value. Calls of active or inactive are those of the source.

Data set [1] deals with Influenza B virus. Put plainly: Antiviral activity against Influenza B virus (B/Hong Kong/5/72) assessed as cell viability at subtoxic concentration by cell-based MTS assay. Particulars: B/Hong Kong/05/1972. Format: functional.
In data set [2] the test system is Staphylococcus aureus. Put plainly: Bactericidal activity against methicillin-sensitive Staphylococcus aureus ATCC 29213 after overnight incubation. In kind it is functional.
For data set [3], the system named is Enterococcus faecalis. Put plainly: Antibacterial activity against vancomycin and teicoplanin-sensitive Enterococcus faecalis ATCC 29212 after 18 hrs by broth microdilution method. Format: functional. Particulars: ATCC 29212, 18 h.
Data set [4] relates to Influenza A virus. Put plainly: Antiviral activity against Influenza A virus (A/Puerto Rico/8/34(H1N1)) assessed as inhibition of virus-induced cytopathic effect at highest concentration by cell-based assay. Format: functional, organism-based. The conditions noted are these: A/Puerto Rico/8/1934(H1N1). Summed up:
(§1)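 Virus-induced cytopathic effect is scored visually in infected cell cultures. EC50 is defined as the compound concentration producing 50% inhibition of the CPE. A compound is recorded as not active when there is no inhibition at the highest concentration tested or at a subtoxic concentration.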

Data set [5] relates to H3N2 subtype. Put plainly: Antiviral activity against Influenza A virus (A/Hong Kong/7/87(H3N2)) assessed as cell viability at subtoxic concentration by cell-based MTS assay. In kind it is functional, organism-based. Particulars: A/Hong Kong/7/1987(H3N2). (In general: Formazan colour is commonly taken as a measure of viable cells.)
Data set [6] has as its system Bacillus subtilis. Put plainly: Antibacterial activity against Bacillus subtilis ATCC 6633 after 18 hrs by broth microdilution method. Format: functional. Particulars: ATCC 6633, 18 h. For orientation: Dilution methods test growth across graded concentrations, often in twofold steps.
Data set [7] concerns Enterococcus faecalis. Put plainly: Bactericidal activity against vancomycin and teicoplanin-resistant Enterococcus faecalis 15376 harboring vanA gene after overnight incubation. Format: functional.
For data set [8], the system named is Staphylococcus epidermidis. Put plainly: Antibacterial activity against Staphylococcus epidermidis after 18 hrs by broth microdilution method. Format: functional.
Data set [9] has as its system H3N2 subtype. Put plainly: Antiviral activity against Influenza A virus (A/Hong Kong/7/87(H3N2)) assessed as inhibition of virus-induced cytopathic effect at highest concentration by cell-based assay. The conditions noted are these: A/Hong Kong/7/1987(H3N2). In kind it is functional, organism-based. Summed up: as §1
(In general: Cytopathic effects are the visible damage that an infection or toxin causes in cultured cells.)

Data set [10] concerns Staphylococcus aureus. Put plainly: Antibacterial activity against methicillin-sensitive Staphylococcus aureus ATCC 29213 after 18 hrs by broth microdilution method. Particulars: ATCC 29213, 18 h. In kind it is functional.
The subject of data set [11] is Staphylococcus aureus. Put plainly: Bactericidal activity against methicillin-sensitive Staphylococcus aureus ATCC 33591 after overnight incubation. In kind it is functional.
Data set [12] concerns Enterococcus faecalis. Put plainly: Antibacterial activity against vancomycin and teicoplanin-resistant Enterococcus faecalis 15376 harboring vanA gene after 18 hrs by broth microdilution method. Particulars: Enterococcus faecalis, 15376, 18 h. In kind it is functional.
Data set [13] has as its system Influenza A virus. Put plainly: Antiviral activity against Influenza A virus (A/Puerto Rico/8/34(H1N1)) assessed as cell viability at subtoxic concentration by cell-based MTS assay. Format: functional, organism-based. Particulars: A/Puerto Rico/8/1934(H1N1).
Data set [14] concerns Staphylococcus epidermidis. Put plainly: Bactericidal activity against Staphylococcus epidermidis after overnight incubation. In kind it is functional.
Data set [15] deals with Staphylococcus aureus. Put plainly: Antibacterial activity against methicillin-sensitive Staphylococcus aureus ATCC 33591 after 18 hrs by broth microdilution method. Format: functional. Particulars: ATCC 33591, 18 h.
Data set [16] deals with Influenza B virus. Put plainly: Antiviral activity against Influenza B virus (B/Hong Kong/5/72) assessed as inhibition of virus-induced cytopathic effect at highest concentration by cell-based assay. In kind it is functional. The conditions noted are these: B/Hong Kong/05/1972. Summed up:
as §1

The subject of data set [17] is Enterococcus faecalis. Put plainly: Antibacterial activity against vancomycin-resistant and teicoplanin-sensitive Enterococcus faecalis ATCC 51299 harboring vanB gene after 18 hrs by broth microdilution method. Format: functional. Particulars: ATCC 51299, 18 h.
Data set [18] relates to Enterococcus faecalis. Put plainly: Bactericidal activity against vancomycin-resistant and teicoplanin-sensitive Enterococcus faecalis ATCC 51299 harboring vanB gene after overnight incubation. In kind it is functional.
The test system of data set [19] is Staphylococcus epidermidis. Put plainly: Bactericidal activity against biofilm of Staphylococcus epidermidis ATCC 35984 after overnight incubation. Format: functional. The conditions noted are these: RP62A.
For data set [20], the system named is Bacillus subtilis. Put plainly: Bactericidal activity against Bacillus subtilis ATCC 6633 after overnight incubation. Format: functional.
Data set [21] has as its system Staphylococcus epidermidis. Put plainly: Antibacterial activity against biofilm of Staphylococcus epidermidis ATCC 35984 after 18 hrs by broth microdilution method. In kind it is functional. Particulars: RP62A.
The test system of data set [22] is Enterococcus faecalis. Put plainly: Bactericidal activity against vancomycin and teicoplanin-sensitive Enterococcus faecalis ATCC 29212 after overnight incubation. In kind it is functional.
The test system of data set [23] is Influenza A virus. Put plainly: Antiviral activity against Influenza A virus (A/Puerto Rico/8/34(H1N1)) assessed as inhibition of virus-induced cytopathic effect by cell-based assay. In kind it is functional, organism-based, A/Puerto Rico/8/1934(H1N1). The conditions noted are these: Influenza A virus, A/Puerto Rico/8/1934(H1N1). The method in brief: as §1
Data set [24] relates to Influenza A virus. Put plainly: Antiviral activity against Influenza A virus (A/Puerto Rico/8/34(H1N1)) assessed as cell viability by cell-based MTS assay. In kind it is functional, organism-based. The conditions noted are these: A/Puerto Rico/8/1934(H1N1). The method in brief: (§2)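 Cell-based influenza assay. The read-out is cell viability by the colorimetric formazan-based MTS assay. EC50 is the concentration giving 50% inhibition of the virus-induced cytopathic effect.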

In data set [25] the test system is H3N2 subtype. Put plainly: Antiviral activity against Influenza A virus (A/Hong Kong/7/87(H3N2)) assessed as cell viability by cell-based MTS assay. The conditions noted are these: A/Hong Kong/7/1987(H3N2). In kind it is functional, organism-based. Summed up: as §2
In data set [26] the test system is H3N2 subtype. Put plainly: Antiviral activity against Influenza A virus (A/Hong Kong/7/87(H3N2)) assessed as inhibition of virus-induced cytopathic effect by cell-based assay. Format: functional, organism-based. Particulars: A/Hong Kong/7/1987(H3N2). The method in brief: as §1
A short description of data set [27]: Octanol-aqueous buffer partition coefficient, log P at pH 7 by shake-flask method. In kind it is physicochemical.
The subject of the next data set is Enterococcus. Put plainly: Antibacterial activity against vancomycin and teicoplanin-resistant Enterococcus harboring vanA resistance gene. Format: functional.

Regarding `CCCCCCCCCCOCc1cn([C@H]2C(=O)N[C@@H]3Cc4ccc(c(Cl)c4)Oc4cc5cc(c4O)Oc4ccc(cc4Cl)[C@@H](O)[C@@H]4NC(=O)[C@H](NC(=O)[C@@H]5NC(=O)[C@@H](NC3=O)c3cc(O)cc(c3)Oc3cc2ccc3O)c2ccc(O)c(c2)-c2c(O)cc(O)cc2[C@H](C(=O)OC)NC4=O)nn1`, the inhibition entry in the data set with Influenza B virus [1], with Influenza A virus [4], in the data set with H3N2 subtype [5], in the data set with H3N2 subtype [9], in the data set with Influenza A virus [13] and with Influenza B virus [16] was “inactive” each time. In addition, the MBC is 256 µg/mL (≈ 178 µM) with Staphylococcus aureus [2]; 256 µg/mL (≈ 178 µM) against Enterococcus faecalis [7]; 256 µg/mL (≈ 178 µM) against Staphylococcus aureus [11]; 64 µg/mL (≈ 44.6 µM) in [14]; 256 µg/mL (≈ 178 µM) in the data set with Enterococcus faecalis [18]; 256 µg/mL (≈ 178 µM) in [19]. The MBC against Bacillus subtilis [20] is 0.5 µg/mL (≈ 0.348 µM); in the data set on Enterococcus faecalis [22], 128 µg/mL (≈ 89.2 µM). Further, the MIC in the data set on Enterococcus faecalis [3] came to 32 µg/mL (≈ 22.3 µM); in the data set on Bacillus subtilis [6], 0.5 µg/mL (≈ 0.348 µM); in data set [8] it was 16 µg/mL (≈ 11.1 µM); in the data set with Staphylococcus aureus [10] it was 128 µg/mL (≈ 89.2 µM); with Enterococcus faecalis [12], 128 µg/mL (≈ 89.2 µM); in the data set with Staphylococcus aureus [15], 64 µg/mL (≈ 44.6 µM). Moreover, the MIC was determined as 64 µg/mL (≈ 44.6 µM) in the data set with Enterococcus faecalis [17] and 256 µg/mL (≈ 178 µM) in data set [21].

Take `NC12CC3CC(CC(C3)C1)C2` [AMANTADINE]: the inhibition entry in the data set with Influenza B virus [1] and with Influenza B virus [16] was “inactive” throughout. Also, the EC50 came to 45 µM in the data set on Influenza A virus [23], 35 µM with Influenza A virus [24], 0.4 µM in the data set on H3N2 subtype [25] and 0.8 µM in the data set on H3N2 subtype [26].

In the case of `COC(=O)[C@@H]1NC(=O)[C@H]2NC(=O)[C@H](NC(=O)[C@@H]3NC(=O)[C@H]4NC(=O)[C@H](NC(=O)[C@H](N=[N+]=[N-])c5ccc(O)c(c5)Oc5cc4cc(O)c5C)[C@H](O)c4ccc(cc4)Oc4cc3cc(c4O)Oc3ccc(cc3)[C@H]2O)c2ccc(O)c(c2)-c2c(O)cc(O)cc21`, the inhibition result in the data set with Influenza B virus [1] and in the data set on Influenza B virus [16] was “inactive” in each case. The logD in [27] was 0.29.

In the case of `CCCCCCCCCCOCc1cn([C@H]2C(=O)N[C@@H]3Cc4ccc(c(Cl)c4)Oc4cc5cc(c4O)Oc4ccc(cc4Cl)[C@@H](O[C@@H]4O[C@H](CO)[C@@H](O)[C@H](O)[C@H]4NC(C)=O)[C@@H]4NC(=O)[C@H](NC(=O)[C@@H]5NC(=O)[C@@H](NC3=O)c3cc(O)cc(c3)Oc3cc2ccc3O)c2ccc(O)c(c2)-c2c(O)cc(O)cc2[C@H](C(=O)O)NC4=O)nn1`, the inhibition entry with Influenza B virus [1], in the data set with Influenza A virus [4], in the data set with H3N2 subtype [5], with H3N2 subtype [9], in the data set on Influenza A virus [13] and with Influenza B virus [16] was “inactive” in each case. Also, the MBC against Staphylococcus aureus [2] is 0.25 µg/mL (≈ 0.154 µM); against Enterococcus faecalis [7] it was 0.25 µg/mL (≈ 0.154 µM); in the data set on Staphylococcus aureus [11], 0.25 µg/mL (≈ 0.154 µM); in data set [14], 0.5 µg/mL (≈ 0.308 µM); in the data set on Enterococcus faecalis [18] it was 0.25 µg/mL (≈ 0.154 µM); in data set [19], 0.25 µg/mL (≈ 0.154 µM). Further, the MBC in the data set with Bacillus subtilis [20] and in the data set on Enterococcus faecalis [22] was 0.25 µg/mL (≈ 0.154 µM) throughout. In addition, the MIC was found to be 0.5 µg/mL (≈ 0.308 µM) against Enterococcus faecalis [3]; 2 µg/mL (≈ 1.23 µM) against Bacillus subtilis [6]; 0.5 µg/mL (≈ 0.308 µM) in data set [8]; 0.5 µg/mL (≈ 0.308 µM) against Staphylococcus aureus [10]; 0.5 µg/mL (≈ 0.308 µM) with Enterococcus faecalis [12]; 0.5 µg/mL (≈ 0.308 µM) against Staphylococcus aureus [15]. Also, the MIC (against Enterococcus faecalis [17]; in data set [21]) was 0.5 µg/mL (≈ 0.308 µM) in each case.

`CN[C@H](CC(C)C)C(=O)N[C@H]1C(=O)N[C@@H](CC(N)=O)C(=O)N[C@H]2C(=O)N[C@H]3C(=O)N[C@H](C(=O)N[C@H](C(=O)O)c4cc(O)cc(O)c4-c4cc3ccc4O)[C@H](O[C@H]3C[C@](C)(N)[C@@H](O)[C@H](C)O3)c3ccc(c(Cl)c3)Oc3cc2cc(c3O[C@@H]2O[C@H](CO)[C@@H](O)[C@H](O)[C@H]2O[C@H]2C[C@](C)(NCc3ccc(-c4ccc(Cl)cc4)cc3)[C@@H](O)[C@H](C)O2)Oc2ccc(cc2Cl)[C@H]1O` [ORITAVANCIN] showed an MIC against Enterococcus of less than 1 µg/mL.

Usually EC50 stands for the midpoint of the concentration-response curve. One may read the logD as the decadic logarithm of the distribution of all forms, ionised or not, between an organic phase and buffer at a given pH.
